Measurements: ChEMBL document CHEMBL4602707, “Synthesis and Structure-Activity Relationship of Pyxinol Derivatives as Novel Anti-Inflammatory Agents” (ACS Med Chem Lett, 2020)
Calls of active or inactive are those of the source. The rule behind the calls is not given here.

Key:
RAW264.7 [1] = test: Antiinflammatory activity in mouse RAW264.7 cells assessed as inhibition of LPS-induced NO production at 20 uM after 24 hrs by Griess method; type: functional, cell-based
How it was run: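 RAW264.7 cells co-treated with test agent (20 μM) and LPS (1 μg/mL) for 24 h. NO released to medium measured by Griess assay. Hydrocortisone sodium succinate (20 μM) positive control. Mean ± SD, n = 3; significance versus control.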

RAW264.7 [2] = test: Cytotoxicity against LPS-stimulated mouse RAW264.7 cells at 20 uM after 24 hrs by MTT assay; type: cell-based; settings: raw264.7, 24 h
How it was run: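 RAW264.7 cells co-treated with test agent (20 μM) and LPS (1 μg/mL) for 24 h; survival read by MTT. Mean ± SD, n = 3; significance versus control group.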

RAW264.7 [3] = test: Antiinflammatory activity in mouse RAW264.7 cells assessed as reduction in LPS-induced COX2 protein expression after 24 hrs by Western blot analysis; type: functional, cell-based
How it was run: (§1)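 RAW264.7 cells co-treated 24 h with LPS (1 μg/mL) plus test agent (10, 20, 30 μM) or hydrocortisone sodium succinate (20 μM). COX-2 and iNOS protein levels determined. Mean ± SD of three independent experiments; significance versus LPS-stimulated group.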

RAW264.7 [4] = test: Antiinflammatory activity in mouse RAW264.7 cells assessed as reduction in LPS-induced IL-6 secretion preincubated for 2 hrs followed by LPS addition and measured after 4 hrs by ELISA; type: functional, cell-based
How it was run: (§2)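 RAW264.7 cells pretreated 2 h with test agent (10, 20, 30 μM) or hydrocortisone sodium succinate (20 μM), then LPS (1 μg/mL) for 4 h. TNF-α and IL-6 production measured. Mean ± SD, n = 3; significance versus control group.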

RAW264.7 [5] = test: Inhibition of LPS-stimulated NFkappaB activation in mouse RAW264.7 cells assessed as reduction in LPS-induced IkappaB phosphorylation at 10 to 30 uM after 2 hrs by Western blot analysis; type: cell-based
How it was run: (§3)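 RAW264.7 cells co-treated 2 h with LPS (1 μg/mL) plus test agent (10, 20, 30 μM) or hydrocortisone sodium succinate (20 μM). IκB phosphorylation and degradation assessed as NF-κB pathway read-out. Mean ± SD, n = 3; significance versus LPS-stimulated group.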

RAW264.7 [6] = test: Antiinflammatory activity in mouse RAW264.7 cells assessed as reduction in LPS-induced iNOS expression after 24 hrs by Western blot analysis; type: functional, cell-based; how it was run: as §1
RAW264.7 [7] = test: Antiinflammatory activity in LPS-induced mouse RAW264.7 cells in presence of glucocorticoid receptor antagonist RU-486; type: functional, cell-based
RAW264.7 [8] = test: Antiinflammatory activity in mouse RAW264.7 cells assessed as reduction in LPS-stimulated TNF alpha secretion preincubated for 2 hrs followed by LPS addition and measured after 4 hrs by ELISA; type: functional, cell-based; how it was run: as §2
RAW264.7 [9] = test: Inhibition of LPS-stimulated NFkappaB activation in mouse RAW264.7 cells assessed as reduction in LPS-induced IkappaB degradation at 10 to 30 uM after 2 hrs by Western blot analysis; type: cell-based; how it was run: as §3
RAW264.7 [10] = test: Antiinflammatory activity in mouse RAW264.7 cells assessed as reduction in LPS-induced iNOS expression at 20 uM after 24 hrs by Western blot analysis; type: functional, cell-based; how it was run: as §1
RAW264.7 [11] = test: Inhibition of LPS-stimulated NFkappaB activation in mouse RAW264.7 cells assessed as reduction in LPS-induced IkappaB degradation at 20 uM after 2 hrs by Western blot analysis; type: cell-based; how it was run: as §3
RAW264.7 [12] = test: Antiinflammatory activity in mouse RAW264.7 cells assessed as reduction in LPS-induced COX2 protein expression at 20 uM after 24 hrs by Western blot analysis; type: functional, cell-based; how it was run: as §1
RAW264.7 [13] = test: Inhibition of LPS-stimulated NFkappaB activation in mouse RAW264.7 cells assessed as reduction in LPS-induced IkappaB phosphorylation at 20 uM after 2 hrs by Western blot analysis; type: cell-based; how it was run: as §3

Structure (SMILES)	inhibition (RAW264.7 [1])	Activity (RAW264.7 [2])	other results
CCCCCC(=O)O[C@H]1CC[C@]2(C)[C@H]3C[C@@H](O)[C@@H]4[C@@H]([C@]5(C)CC[C@H](C(C)(C)O)O5)CC[C@@]4(C)[C@]3(C)CC[C@H]2C1(C)C	Active	Non-Toxic	
CC(C)(O)[C@H]1CC[C@@](C)([C@H]2CC[C@]3(C)[C@@H]2C(=N)C[C@@H]2[C@@]4(C)CC[C@H](O)C(C)(C)[C@@H]4CC[C@]23C)O1	inactive	Non-Toxic	
CCCCCC(=O)O[C@H]1CC[C@]2(C)[C@H]3C[C@@H](O)[C@@H]4[C@@H]([C@]5(C)CC[C@@H](C(C)(C)O)O5)CC[C@@]4(C)[C@]3(C)CC[C@H]2C1(C)C	Active	Non-Toxic	
CC(C)(O)[C@H]1CC[C@@](C)([C@H]2CC[C@]3(C)[C@@H]2[C@H](O)C[C@@H]2[C@@]4(C)CC/C(=N\O)C(C)(C)[C@@H]4CC[C@]23C)O1	Active	Non-Toxic	Activity (RAW264.7 [3]): Dose-dependent effect; Activity (RAW264.7 [4]): Dose-dependent effect; inhibition (RAW264.7 [5]): Active; Activity (RAW264.7 [6]): Dose-dependent effect; Activity (RAW264.7 [7]): Active; Activity (RAW264.7 [8]): Dose-dependent effect; inhibition (RAW264.7 [9]): Active
CC(C)(O)[C@H]1CC[C@@](C)([C@H]2CC[C@]3(C)[C@@H]2[C@H](O)C[C@@H]2[C@@]4(C)CCC(=O)C(C)(C)[C@@H]4CC[C@]23C)O1	Active	Non-Toxic	
CC(C)(O)[C@@H]1CC[C@@](C)([C@H]2CC[C@]3(C)[C@@H]2[C@H](O)C[C@@H]2[C@@]4(C)CC[C@H](N)C(C)(C)[C@@H]4CC[C@]23C)O1	Active	Non-Toxic	
CC(C)(O)[C@H]1CC[C@@](C)([C@H]2CC[C@]3(C)[C@@H]2[C@H](O)C[C@@H]2[C@@]4(C)CC[C@@H](N)C(C)(C)[C@@H]4CC[C@]23C)O1	Active	Non-Toxic	
CC(C)(O)[C@H]1CC[C@@](C)([C@H]2CC[C@]3(C)[C@@H]2/C(=N/O)C[C@@H]2[C@@]4(C)CC[C@H](O)C(C)(C)[C@@H]4CC[C@]23C)O1	inactive	Non-Toxic	
C[C@]12CCC(=O)C=C1CC[C@@H]1[C@@H]2[C@@H](O)C[C@@]2(C)[C@H]1CC[C@]2(O)C(=O)COC(=O)CCC(=O)O			Activity (RAW264.7 [10]): Active; inhibition (RAW264.7 [11]): Active; Activity (RAW264.7 [12]): Active; inhibition (RAW264.7 [13]): Active
CC(C)(O)[C@H]1CC[C@@](C)([C@H]2CC[C@]3(C)[C@@H]2C(=O)C[C@@H]2[C@@]4(C)CC[C@H](O)C(C)(C)[C@@H]4CC[C@]23C)O1	Active	Non-Toxic	
CC(C)(O)[C@@H]1CC[C@@](C)([C@H]2CC[C@]3(C)[C@@H]2[C@H](O)C[C@@H]2[C@@]4(C)CC/C(=N\O)C(C)(C)[C@@H]4CC[C@]23C)O1	Active	Non-Toxic	
CC(C)(O)[C@H]1CC[C@@](C)([C@H]2CC[C@]3(C)[C@@H]2[C@H](O)C[C@@H]2[C@@]4(C)CC[C@H](N)C(C)(C)[C@@H]4CC[C@]23C)O1	Active	Non-Toxic	
CC(C)(O)[C@H]1CC[C@@](C)([C@H]2CC[C@]3(C)[C@@H]2[C@@H](N)C[C@@H]2[C@@]4(C)CC[C@H](O)C(C)(C)[C@@H]4CC[C@]23C)O1		Toxic	
CC(C)(O)[C@H]1CC[C@@](C)([C@H]2CC[C@]3(C)[C@@H]2[C@@H](O)C[C@@H]2[C@@]4(C)CC[C@H](O)C(C)(C)[C@@H]4CC[C@]23C)O1	inactive		
CC(C)(O)[C@H]1CC[C@@](C)([C@H]2CC[C@]3(C)[C@@H]2[C@H](O)C[C@@H]2[C@@]4(C)CC[C@H](O)C(C)(C)[C@@H]4CC[C@]23C)O1	Active	Non-Toxic	
CC(C)(O)[C@@H]1CC[C@@](C)([C@H]2CC[C@]3(C)[C@@H]2[C@H](O)C[C@@H]2[C@@]4(C)CC[C@H](O)C(C)(C)[C@@H]4CC[C@]23C)O1	inactive	Non-Toxic	
CC(C)(O)[C@H]1CC[C@@](C)([C@H]2CC[C@]3(C)[C@@H]2C(=O)C[C@@H]2[C@@]4(C)CCC(=O)C(C)(C)[C@@H]4CC[C@]23C)O1		Non-Toxic	
CC(C)(O[Si](C)(C)C(C)(C)C)[C@H]1CC[C@@](C)([C@H]2CC[C@]3(C)[C@@H]2[C@H](O)C[C@@H]2[C@@]4(C)CC[C@H](O)C(C)(C)[C@@H]4CC[C@]23C)O1	inactive	Non-Toxic	
CC(C)(O)[C@@H]1CC[C@@](C)([C@H]2CC[C@]3(C)[C@@H]2[C@H](O)C[C@@H]2[C@@]4(C)CCC(=O)C(C)(C)[C@@H]4CC[C@]23C)O1	Active	Non-Toxic	
